Assay results as given in paper PMC3858840 (Journal of molecular biology, 2013).

Assays:
CaM (calmodulin) = experiment: Direct interaction between moesin-FERM and CaM; type: binding; details: up to 10 µM moesin-FERM; 0.3 mM CaCl2; ex 340 nm
[1] = system: TMR-CLS/POPC/POPS liposome; type: binding, human; details: added alone, before moesin-FERM; 15% POPS/85% POPC; 0.3 mM CaCl2; 575 nm
How it was run: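 TMR-CLS was extruded (400-nm filter) into 15% POPS/85% POPC liposomes at 1:1000 peptide:lipid and diluted to about 5 nM in 50 mM Tris–HCl, 150 mM NaCl, 0.3 mM CaCl₂, pH 7.4. Additions carried 5 nM liposome. First 3 µM Ca/CaM, then moesin-FERM (400 nM, then 100 nM steps). TMR emission was recorded continuously at 575 nm (excitation 542 nm).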

B1: moesin-FERM: FERM domain of human moesin (residues 1–346), recombinant (protein)
chain: MPKTISVRVTTMDAELEFAIQPNTTGKQLFDQVVKTIGLREVWFFGLQYQDTKGFSTWLKLNKKVTAQDVRKESPLLFKFRAKFYPEDVSEELIQDITQRLFFLQVKEGILNDDIYCPPETAVLLASYAVQSKYGDFNKEVHKSGYLAGDKLLPQRVLEQHKLNKDQWEERIQVWHEEHRGMLREDAVLEYLKIAQDLEMYGVNYFSIKNKKGSELWLGVDALGLNIYEQNDRLTPKIGFPWSEIRNISFNDKKFVIKPIDKKAPDFVFYAPRLRINKRILALCMGNHELYMRRRKPDTIEVQQMKAQAREEKHQKQMERAMLENEKKKREMAEKEKEKIEREKEE
Question: Which results are given for B1?
Answer: change in IAEDANS fluorescence emission of IAEDANS-CaM (CaM (calmodulin)): little change in the IAEDANS fluorescence emission; change in TMR fluorescence of TMR-CLS/POPS liposome on addition [1]: decrease of TMR fluorescence emission
